{"source": "ChEMBL document CHEMBL4390639", "about": "“Design, Synthesis, and Biological Evaluation of Novel Allosteric Protein Disulfide Isomerase Inhibitors” (J Med Chem, 2019)", "key": {"U-87 MG [1]": {"tested_on": "U-87 MG", "test": "Up regulation of PSAT1 gene expression in human U87MG cells at 10 uM incubated for 4 hrs followed by bromouridine addition during last 30 mins of incubation by TRIzol-reagent based Bru-Seq analysis relative to control", "format": "functional, U-87MG ATCC", "in_short": "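U87MG cells exposed to compound or DMSO vehicle for 4 h, with 2 mM bromouridine added for the final 30 min. Total RNA isolated with TRIzol; Bru-labelled nascent RNA captured on anti-BrdU antibody-conjugated magnetic beads and sequenced. Transcript abundance expressed as RPKM relative to DMSO. Experiment performed once.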"}, "U-87 MG [2]": {"tested_on": "U-87 MG", "test": "Up regulation of TM4SF19-TCTEX1D2 gene expression in human U87MG cells at 10 uM incubated for 4 hrs followed by bromouridine addition during last 30 mins of incubation by TRIzol-reagent based Bru-Seq analysis relative to control", "format": "functional, U-87MG ATCC", "in_short": "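U87MG cells treated 4 h with test compound (10 or 16 μM, as per line) or DMSO; 2 mM bromouridine added for final 30 min. Total RNA isolated with TRIzol, Bru-labelled nascent RNA captured with anti-BrdU antibody magnetic beads and sequenced; transcript abundance (RPKM) compared with DMSO control. Single experiment.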"}}, "data": [{"smiles": "CCCCCN(CCCCC)S(=O)(=O)c1ccc(C(=O)/C=C/c2cccc(C#N)c2)cc1", "values": [{"measurement": "fold change (FC)", "setting": "U-87 MG [1]", "result": 11.7}, {"measurement": "fold change (FC)", "setting": "U-87 MG [2]", "result": 8.7}]}]}
